Tests used:
[1] = Biodistribution in ICR mouse liver 2 hr after iv injection of [18F]-compound in 0.1% bovine serum albumin solution, n = 3; assay type: ADME, organism-based; conditions: in vivo
How it was run: (§1)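 Male ICR mice (22-25 g) under isoflurane anesthesia received 0.15 mL of 0.1% BSA solution containing 5-10 μCi [¹⁸F]tracer by tail-vein injection; n = 3 per time point. Killed by cervical dislocation, organs removed, weighed and gamma-counted. %dose/g derived from sample counts vs. diluted initial dose; blood total activity assumed as 7% of body weight. Mean ± SD.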

[2] = Biodistribution in ICR mouse blood 30 min. after iv injection of [18F]-compound in 0.1% bovine serum albumin solution, n = 3; assay type: ADME, organism-based; conditions: in vivo, 0.5 h; how it was run: as §1
[3] = Biodistribution in ICR mouse bone 1 hr after iv injection of [18F]-compound in 0.1% bovine serum albumin solution, n = 3; assay type: ADME, organism-based, Bone element; conditions: in vivo; how it was run: as §1
[4] = Biodistribution in ICR mouse blood 1 hr after iv injection of [18F]-compound in 0.1% bovine serum albumin solution, n = 3; assay type: ADME, organism-based; conditions: in vivo; how it was run: as §1
[5] = Biodistribution in ICR mouse brain 30 min. after iv injection of [18F]-compound in 0.1% bovine serum albumin solution, n = 3; assay type: ADME, organism-based; conditions: in vivo, 0.5 h; how it was run: as §1
[6] = Biodistribution in ICR mouse skin 2 min. after iv injection of [18F]-compound in 0.1% bovine serum albumin solution, n = 3; assay type: ADME, organism-based, Zone of skin; conditions: in vivo; how it was run: as §1
[7] = Biodistribution in ICR mouse kidney 2 hr after iv injection of [18F]-compound in 0.1% bovine serum albumin solution, n = 3; assay type: ADME, organism-based; conditions: in vivo; how it was run: as §1
[8] = Biodistribution in ICR mouse lung 30 min. after iv injection of [18F]-compound in 0.1% bovine serum albumin solution, n = 3; assay type: ADME, organism-based; conditions: in vivo, 0.5 h; how it was run: as §1
[9] = Biodistribution in ICR mouse muscle 2 hr after iv injection of [18F]-compound in 0.1% bovine serum albumin solution, n = 3; assay type: ADME, organism-based, Muscle tissue; conditions: in vivo; how it was run: as §1
[10] = Biodistribution in ICR mouse muscle 1 hr after iv injection of [18F]-compound in 0.1% bovine serum albumin solution, n = 3; assay type: ADME, organism-based, Muscle tissue; conditions: in vivo; how it was run: as §1
[11] = Biodistribution in ICR mouse bone 2 hr after iv injection of [18F]-compound in 0.1% bovine serum albumin solution, n = 3; assay type: ADME, organism-based, Bone element; conditions: in vivo; how it was run: as §1
[12] = Biodistribution in ICR mouse bone 2 min. after iv injection of [18F]-compound in 0.1% bovine serum albumin solution, n = 3; assay type: ADME, organism-based, Bone element; conditions: in vivo; how it was run: as §1
[13] = Biodistribution in ICR mouse spleen 2 hr after iv injection of [18F]-compound in 0.1% bovine serum albumin solution, n = 3; assay type: ADME, organism-based; conditions: in vivo; how it was run: as §1
[14] = Biodistribution in ICR mouse heart 2 hr after iv injection of [18F]-compound in 0.1% bovine serum albumin solution, n = 3; assay type: ADME, organism-based; conditions: in vivo; how it was run: as §1
[15] = Biodistribution in ICR mouse heart 1 hr after iv injection of [18F]-compound in 0.1% bovine serum albumin solution, n = 3; assay type: ADME, organism-based; conditions: in vivo; how it was run: as §1
[16] = Biodistribution in ICR mouse lung 1 hr after iv injection of [18F]-compound in 0.1% bovine serum albumin solution, n = 3; assay type: ADME, organism-based; conditions: in vivo; how it was run: as §1
[17] = Biodistribution in ICR mouse blood 2 hr after iv injection of [18F]-compound in 0.1% bovine serum albumin solution, n = 3; assay type: ADME, organism-based; conditions: in vivo; how it was run: as §1
[18] = Biodistribution in ICR mouse skin 1 hr after iv injection of [18F]-compound in 0.1% bovine serum albumin solution, n = 3; assay type: ADME, organism-based, Zone of skin; conditions: in vivo; how it was run: as §1
[19] = target: Amyloid-beta precursor protein (Homo sapiens, UniProt P05067); experiment: Inhibition constant for I-125-IMPY binding to amyloid plaques in Alzheimers disease brain homogenates; assay type: tissue-based
Sequence of Amyloid-beta precursor protein (P05067 whole entry): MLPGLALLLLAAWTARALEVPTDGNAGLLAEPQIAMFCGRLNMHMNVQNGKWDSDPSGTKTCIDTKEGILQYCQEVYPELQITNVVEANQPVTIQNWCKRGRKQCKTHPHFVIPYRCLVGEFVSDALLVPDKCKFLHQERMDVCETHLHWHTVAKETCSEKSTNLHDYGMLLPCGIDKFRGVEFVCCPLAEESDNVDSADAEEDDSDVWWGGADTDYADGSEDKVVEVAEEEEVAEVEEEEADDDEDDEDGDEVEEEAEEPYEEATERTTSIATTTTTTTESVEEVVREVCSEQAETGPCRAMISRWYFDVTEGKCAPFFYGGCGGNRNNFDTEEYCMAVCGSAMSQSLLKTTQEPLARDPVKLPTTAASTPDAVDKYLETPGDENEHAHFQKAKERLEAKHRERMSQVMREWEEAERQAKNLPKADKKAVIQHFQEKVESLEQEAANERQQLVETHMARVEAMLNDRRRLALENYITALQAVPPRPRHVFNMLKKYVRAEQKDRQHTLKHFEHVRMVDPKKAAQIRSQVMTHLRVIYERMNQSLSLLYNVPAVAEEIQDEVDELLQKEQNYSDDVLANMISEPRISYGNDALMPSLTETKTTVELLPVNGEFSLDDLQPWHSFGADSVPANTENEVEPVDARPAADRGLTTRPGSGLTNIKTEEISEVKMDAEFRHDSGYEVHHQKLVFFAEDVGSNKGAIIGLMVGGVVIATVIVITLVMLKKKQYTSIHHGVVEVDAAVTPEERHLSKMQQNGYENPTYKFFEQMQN
How it was run: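 Competition binding in pooled postmortem AD cortical homogenates (dissected gray/white matter, ~100 mg wet tissue/ml PBS pH 7.4; 20-50 μg per tube). [¹²⁵I]IMPY at 0.04-0.06 nM; inhibitors 10^-5-10^-10 M in PBS with 0.1% BSA. Nonspecific binding with 600 nM IMPY. Incubated 2 hr at 37°C, GF/B filtration, PBS washes, gamma counting. Ki from nonlinear regression.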

[20] = Biodistribution in ICR mouse liver 30 min. after iv injection of [18F]-compound in 0.1% bovine serum albumin solution, n = 3; assay type: ADME, organism-based; conditions: in vivo, 0.5 h; how it was run: as §1
[21] = Biodistribution in ICR mouse spleen 2 min. after iv injection of [18F]-compound in 0.1% bovine serum albumin solution, n = 3; assay type: ADME, organism-based; conditions: in vivo; how it was run: as §1
[22] = Biodistribution in ICR mouse brain 2 hr after iv injection of [18F]-compound in 0.1% bovine serum albumin solution, n = 3; assay type: ADME, organism-based; conditions: in vivo; how it was run: as §1
[23] = Biodistribution in ICR mouse spleen 30 min. after iv injection of [18F]-compound in 0.1% bovine serum albumin solution, n = 3; assay type: ADME, organism-based; conditions: in vivo, 0.5 h; how it was run: as §1
[24] = Biodistribution in ICR mouse liver 1 hr after iv injection of [18F]-compound in 0.1% bovine serum albumin solution, n = 3; assay type: ADME, organism-based; conditions: in vivo; how it was run: as §1
[25] = Biodistribution in ICR mouse kidney 2 min. after iv injection of [18F]-compound in 0.1% bovine serum albumin solution, n = 3; assay type: ADME, organism-based; conditions: in vivo; how it was run: as §1
[26] = Biodistribution in ICR mouse blood 2 min. after iv injection of [18F]-compound in 0.1% bovine serum albumin solution, n = 3; assay type: ADME, organism-based; conditions: in vivo; how it was run: as §1
[27] = Biodistribution in ICR mouse heart 30 min. after iv injection of [18F]-compound in 0.1% bovine serum albumin solution, n = 3; assay type: ADME, organism-based; conditions: in vivo, 0.5 h; how it was run: as §1
[28] = Biodistribution in ICR mouse skin 30 min. after iv injection of [18F]-compound in 0.1% bovine serum albumin solution, n = 3; assay type: ADME, organism-based, Zone of skin; conditions: in vivo, 0.5 h; how it was run: as §1
[29] = Biodistribution in ICR mouse brain 2 min. after iv injection of [18F]-compound in 0.1% bovine serum albumin solution, n = 3; assay type: ADME, organism-based; conditions: in vivo; how it was run: as §1
[30] = Biodistribution in ICR mouse bone 30 min. after iv injection of [18F]-compound in 0.1% bovine serum albumin solution, n = 3; assay type: ADME, organism-based, Bone element; conditions: in vivo, 0.5 h; how it was run: as §1
[31] = Biodistribution in ICR mouse skin 2 hr after iv injection of [18F]-compound in 0.1% bovine serum albumin solution, n = 3; assay type: ADME, organism-based, Zone of skin; conditions: in vivo; how it was run: as §1
[32] = Biodistribution in ICR mouse liver 2 min. after iv injection of [18F]-compound in 0.1% bovine serum albumin solution, n = 3; assay type: ADME, organism-based; conditions: in vivo; how it was run: as §1
[33] = Biodistribution in ICR mouse muscle 30 min. after iv injection of [18F]-compound in 0.1% bovine serum albumin solution, n = 3; assay type: ADME, organism-based, Muscle tissue; conditions: in vivo, 0.5 h; how it was run: as §1
[34] = Biodistribution in ICR mouse heart 2 min. after iv injection of [18F]-compound in 0.1% bovine serum albumin solution, n = 3; assay type: ADME, organism-based; conditions: in vivo; how it was run: as §1
[35] = Biodistribution in ICR mouse lung 2 hr after iv injection of [18F]-compound in 0.1% bovine serum albumin solution, n = 3; assay type: ADME, organism-based; conditions: in vivo; how it was run: as §1
[36] = Biodistribution in ICR mouse muscle 2 min. after iv injection of [18F]-compound in 0.1% bovine serum albumin solution, n = 3; assay type: ADME, organism-based, Muscle tissue; conditions: in vivo; how it was run: as §1
[37] = Biodistribution in ICR mouse spleen 1 hr after iv injection of [18F]-compound in 0.1% bovine serum albumin solution, n = 3; assay type: ADME, organism-based; conditions: in vivo; how it was run: as §1
[38] = Biodistribution in ICR mouse kidney 30 min. after iv injection of [18F]-compound in 0.1% bovine serum albumin solution, n = 3; assay type: ADME, organism-based; conditions: in vivo, 0.5 h; how it was run: as §1
[39] = Biodistribution in ICR mouse kidney 1 hr after iv injection of [18F]-compound in 0.1% bovine serum albumin solution, n = 3; assay type: ADME, organism-based; conditions: in vivo; how it was run: as §1
[40] = Biodistribution in ICR mouse lung 2 min. after iv injection of [18F]-compound in 0.1% bovine serum albumin solution, n = 3; assay type: ADME, organism-based; conditions: in vivo; how it was run: as §1
[41] = Biodistribution in ICR mouse brain 1 hr after iv injection of [18F]-compound in 0.1% bovine serum albumin solution, n = 3; assay type: ADME, organism-based; conditions: in vivo; how it was run: as §1

CN(C)c1ccc(/C=C/c2ccc(OCC(CO)C[18F])cc2)cc1 (stereo not given)
Biodistribution [1]: 9.51 %Dose/g
Biodistribution [2]: 1.65 %Dose/g
Biodistribution [3]: 6.5 %Dose/g
Biodistribution [4]: 1.51 %Dose/g
Biodistribution [5]: 5.21 %Dose/g
Biodistribution [6]: 0.67 %Dose/g
Biodistribution [7]: 2.19 %Dose/g
Biodistribution [8]: 12.93 %Dose/g
Biodistribution [9]: 0.66 %Dose/g
Biodistribution [10]: 1.22 %Dose/g
Biodistribution [11]: 8.63 %Dose/g
Biodistribution [12]: 1.57 %Dose/g
Biodistribution [13]: 0.99 %Dose/g
Biodistribution [14]: 0.91 %Dose/g
Biodistribution [15]: 1.45 %Dose/g
Biodistribution [16]: 5 %Dose/g
Biodistribution [17]: 1.18 %Dose/g
Biodistribution [18]: 1.65 %Dose/g
Ki [19]: 15 nM
Biodistribution [20]: 14.65 %Dose/g
Biodistribution [21]: 4.43 %Dose/g
Biodistribution [22]: 1.37 %Dose/g
Biodistribution [23]: 2.45 %Dose/g
Biodistribution [24]: 13.46 %Dose/g
Biodistribution [25]: 13.32 %Dose/g
Biodistribution [26]: 1.79 %Dose/g
Biodistribution [27]: 2.76 %Dose/g
Biodistribution [28]: 1.69 %Dose/g
Biodistribution [29]: 5.55 %Dose/g
Biodistribution [30]: 2.06 %Dose/g
Biodistribution [31]: 1 %Dose/g
Biodistribution [32]: 14.13 %Dose/g
Biodistribution [33]: 1.53 %Dose/g
Biodistribution [34]: 10.43 %Dose/g
Biodistribution [35]: 3.74 %Dose/g
Biodistribution [36]: 0.84 %Dose/g
Biodistribution [37]: 1.24 %Dose/g
Biodistribution [38]: 4.64 %Dose/g
Biodistribution [39]: 2.97 %Dose/g
Biodistribution [40]: 93.4 %Dose/g
Biodistribution [41]: 2.97 %Dose/g

Nc1ccc(/C=C/c2ccc(O)cc2)cc1
Ki [19]: 95 nM

Cc1ccc(S(=O)(=O)OCC(CO)COc2ccc(/C=C/c3ccc(N(C)C)cc3)cc2)cc1 (stereo not given)
Ki [19]: 150 nM

CN(C)c1ccc(/C=C/c2ccc(OCC(CO)Cc3ccc(Br)cc3)cc2)cc1 (stereo not given)
Ki [19]: 80 nM

CN(C)c1ccc(/C=C/c2ccc(OCC(CO)CO)cc2)cc1
Ki [19]: 38 nM

CNc1ccc(/C=C/c2ccc(OCC(CO)CO)cc2)cc1
Ki [19]: 32.5 nM

Nc1ccc(/C=C/c2ccc(OCC(CO)CF)cc2)cc1 (stereo not given)
Ki [19]: 15 nM

CN(C)c1ccc(/C=C/c2ccc(O)cc2)cc1
Ki [19]: 1.1 nM

CN(C)c1ccc(/C=C/c2ccc(OCC3COC(C)(C)OC3)cc2)cc1
Ki [19]: 59 nM

CNc1ccc(/C=C/c2ccc(OCC(CO)C[18F])cc2)cc1 (stereo not given)
Biodistribution [1]: 8.14 %Dose/g
Biodistribution [2]: 2.47 %Dose/g
Biodistribution [3]: 5.3 %Dose/g
Biodistribution [4]: 1.82 %Dose/g
Biodistribution [5]: 1.7 %Dose/g
Biodistribution [6]: 0.92 %Dose/g
Biodistribution [7]: 1.5 %Dose/g
Biodistribution [8]: 8.9 %Dose/g
Biodistribution [9]: 0.41 %Dose/g
Biodistribution [10]: 0.85 %Dose/g
Biodistribution [11]: 7.76 %Dose/g
Biodistribution [12]: 1.53 %Dose/g
Biodistribution [13]: 1.22 %Dose/g
Biodistribution [14]: 0.65 %Dose/g
Biodistribution [15]: 1.54 %Dose/g
Biodistribution [16]: 7.51 %Dose/g
Biodistribution [17]: 0.78 %Dose/g
Biodistribution [18]: 1.22 %Dose/g
Ki [19]: 5 nM
Biodistribution [20]: 19.6 %Dose/g
Biodistribution [21]: 5.01 %Dose/g
Biodistribution [22]: 0.31 %Dose/g
Biodistribution [23]: 2.41 %Dose/g
Biodistribution [24]: 14.58 %Dose/g
Biodistribution [25]: 11.7 %Dose/g
Biodistribution [26]: 2.6 %Dose/g
Biodistribution [27]: 2.06 %Dose/g
Biodistribution [28]: 1.49 %Dose/g
Biodistribution [29]: 9.75 %Dose/g
Biodistribution [30]: 2.13 %Dose/g
Biodistribution [31]: 0.57 %Dose/g
Biodistribution [32]: 20.61 %Dose/g
Biodistribution [33]: 1.31 %Dose/g
Biodistribution [34]: 7.49 %Dose/g
Biodistribution [35]: 4.15 %Dose/g
Biodistribution [36]: 0.74 %Dose/g
Biodistribution [37]: 1.37 %Dose/g
Biodistribution [38]: 4.13 %Dose/g
Biodistribution [39]: 3.06 %Dose/g
Biodistribution [40]: 26.13 %Dose/g
Biodistribution [41]: 0.72 %Dose/g
